Results: ChEMBL document CHEMBL1144033, “Novel trans-3,4-dimethyl-4-(3-hydroxyphenyl)piperidines as mu opioid receptor antagonists with improved opioid receptor selectivity profiles” (Bioorg Med Chem Lett, 2008)
Active and inactive are the calls of the source. The calls are words filed in the database; no cut-off is given here.

Assays:
[1] = molecular target: Mu-type opioid receptor (Homo sapiens) (UniProt P35372); assay: Displacement of [3H]diprenorphine from human cloned mu opioid receptor at 10 uM
Sequence of Mu-type opioid receptor (Homo sapiens) (P35372 whole entry): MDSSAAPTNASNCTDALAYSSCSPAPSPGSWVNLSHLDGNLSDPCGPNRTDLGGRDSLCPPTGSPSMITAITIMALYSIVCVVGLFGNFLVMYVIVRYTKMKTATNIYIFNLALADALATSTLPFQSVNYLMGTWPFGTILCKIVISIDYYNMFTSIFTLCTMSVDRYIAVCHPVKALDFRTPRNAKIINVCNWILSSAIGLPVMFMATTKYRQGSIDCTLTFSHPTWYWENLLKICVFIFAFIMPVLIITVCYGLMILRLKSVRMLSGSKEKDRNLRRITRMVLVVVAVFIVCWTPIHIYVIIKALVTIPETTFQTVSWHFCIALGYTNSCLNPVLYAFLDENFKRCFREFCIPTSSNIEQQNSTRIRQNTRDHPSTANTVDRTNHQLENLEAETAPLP

[2] = molecular target: T1, Kappa-type opioid receptor (Homo sapiens, UniProt P41145); assay: Displacement of [3H]diprenorphine from human cloned kappa opioid receptor at 10 uM
T1 sequence (P41145 whole entry): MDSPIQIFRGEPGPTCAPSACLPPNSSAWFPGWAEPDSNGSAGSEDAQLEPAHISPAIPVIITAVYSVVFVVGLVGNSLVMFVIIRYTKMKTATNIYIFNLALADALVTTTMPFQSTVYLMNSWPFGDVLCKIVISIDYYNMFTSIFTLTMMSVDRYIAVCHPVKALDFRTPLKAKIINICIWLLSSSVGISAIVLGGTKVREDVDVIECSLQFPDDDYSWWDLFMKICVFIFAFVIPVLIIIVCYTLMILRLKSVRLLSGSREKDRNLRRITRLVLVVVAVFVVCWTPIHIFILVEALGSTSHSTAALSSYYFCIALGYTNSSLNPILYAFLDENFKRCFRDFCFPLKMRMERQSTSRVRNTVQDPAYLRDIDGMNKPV

[3] = molecular target: T2, Delta-type opioid receptor (Homo sapiens, UniProt P41143); assay: Displacement of [3H]diprenorphine from human cloned delta opioid receptor at 10 uM
T2 sequence (P41143 whole entry): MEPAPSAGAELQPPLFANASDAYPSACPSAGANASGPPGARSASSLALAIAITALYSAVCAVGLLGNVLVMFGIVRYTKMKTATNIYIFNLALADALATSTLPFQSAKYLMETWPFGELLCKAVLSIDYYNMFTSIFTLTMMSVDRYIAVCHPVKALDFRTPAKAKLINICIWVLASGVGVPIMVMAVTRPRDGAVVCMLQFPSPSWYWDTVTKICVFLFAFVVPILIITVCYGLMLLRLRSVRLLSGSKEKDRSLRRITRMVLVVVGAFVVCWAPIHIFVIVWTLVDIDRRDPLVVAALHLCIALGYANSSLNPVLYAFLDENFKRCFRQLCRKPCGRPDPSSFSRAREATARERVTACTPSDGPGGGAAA

[4] = molecular target: T1, Kappa-type opioid receptor; assay: Displacement of [3H]diprenorphine from human cloned kappa opioid receptor
[5] = molecular target: T2, Delta-type opioid receptor; assay: Displacement of [3H]diprenorphine from human cloned delta opioid receptor
Mus musculus [6] = assay: Antagonist activity on morphine-induced gastrointestinal antitransit effect in Swiss Webster mouse at 0.1 mg/kg, sc after 1 hr; type: functional; design: scale not given: the % may be the effect or the level left; details: route subcutaneous
Procedure, shortened: (§1)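 Male Swiss-Webster mice (20-25 g), fasted overnight, got vehicle (10% DMSO:20% cremophor EL:70% saline) or compound s.c. Morphine (3 mg/kg s.c.) followed 25 min later. After a further 10 min, mice received 0.3 mL charcoal meal (charcoal:flour:water 1:2:8, w/w/v). Small intestine removed 25 min later; %GIT = charcoal leading-edge distance/intestine length ×100.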

Mus musculus [7] = assay: Antagonist activity on morphine-induced gastrointestinal antitransit effect in Swiss Webster mouse at 1 mg/kg, sc after 1 hr; type: functional; design: scale not given: the % may be the effect or the level left; details: route subcutaneous; procedure, shortened: as §1
Mus musculus [8] = assay: Antagonist activity on morphine-induced gastrointestinal antitransit effect in Swiss Webster mouse at 0.3 mg/kg, po after 1 hr; type: functional, organism-based; design: dose 0.3 mg/kg
Mus musculus [9] = assay: Antagonist activity on morphine-induced physical dependence in Swiss Webster mouse at 10 mg/kg, po; type: functional, organism-based; design: dose 10 mg/kg

Row | SMILES | Ki [4] [nM] | Ki [5] [nM] | also measured
1 | C[C@H]1CN(CCC(=O)N[C@@H](CCCCN)C(=O)O)CC[C@@]1(C)c1cccc(O)c1 |  |  | inhibition [1]: 45%; inhibition [2]: 3%; inhibition [3]: 11%
2 | C[C@H]1CN(C[C@H](Cc2ccccc2)C(=O)N[C@@H](Cc2ccc3ccccc3c2)C(=O)O)CC[C@@]1(C)c1cccc(O)c1 | 240 | 3.2 | 
3 | C[C@H]1CN(CCC(=O)N[C@@H](CCc2ccccc2)C(=O)O)CC[C@@]1(C)c1cccc(O)c1 | 690 | 360 | 
4 | C[C@H]1CN(CCC(=O)NCC(=O)O)CC[C@@]1(C)c1cccc(O)c1 |  |  | inhibition [1]: 20%; inhibition [2]: 4%; inhibition [3]: 5%
5 | C[C@H]1CN(C[C@H](Cc2ccccc2)C(=O)NCC(=O)O)CC[C@@]1(C)c1cccc(O)c1 [ALVIMOPAN] | 100 | 12 | Activity (Mus musculus [6]): 69%
6 | C[C@H]1CN(CCC(=O)N(Cc2ccccc2)[C@@H](Cc2ccccc2)C(=O)O)CC[C@@]1(C)c1cccc(O)c1 | 550 | 39 | 
7 | C[C@H]1CN(CCC(=O)N[C@@H](CC2CCCCC2)C(=O)O)CC[C@@]1(C)c1cccc(O)c1 |  | 170 | inhibition [2]: 44%
8 | CCN(C(=O)CCN1CC[C@@](C)(c2cccc(O)c2)[C@@H](C)C1)[C@@H](Cc1ccccc1)C(=O)O |  | 510 | inhibition [2]: 44%
9 | C[C@H]1CN(C[C@H](Cc2ccccc2)C(=O)N[C@@H](Cc2cccc3ccccc23)C(=O)O)CC[C@@]1(C)c1cccc(O)c1 | 83 | 31 | 
10 | C[C@H]1CN(CCC(=O)N(c2ccccc2)[C@@H](Cc2ccccc2)C(=O)O)CC[C@@]1(C)c1cccc(O)c1 | 1400 | 67 | 
11 | C[C@H]1CN(C[C@H](Cc2ccccc2)C(=O)N[C@@H](Cc2ccccc2)C(=O)O)CC[C@@]1(C)c1cccc(O)c1 | 250 | 15 | 
12 | C[C@H]1CN(C[C@H](Cc2ccccc2)C(=O)N[C@@H](CCCCN)C(=O)O)CC[C@@]1(C)c1cccc(O)c1 |  |  | Activity (Mus musculus [6]): 64%; Activity (Mus musculus [7]): 82%; Activity (Mus musculus [8]): Active; Activity (Mus musculus [9]): inactive
13 | C[C@H]1CN(CCC(=O)N(Cc2ccc(-c3ccccc3)cc2)[C@@H](Cc2ccccc2)C(=O)O)CC[C@@]1(C)c1cccc(O)c1 | 230 | 52 | 
14 | CC(C)CN(C(=O)CCN1CC[C@@](C)(c2cccc(O)c2)[C@@H](C)C1)[C@@H](Cc1ccccc1)C(=O)O | 2200 |  | 
15 | C[C@H]1CN(C[C@H](Cc2ccccc2)C(=O)N[C@@H](CC(=O)O)C(=O)O)CC[C@@]1(C)c1cccc(O)c1 |  | 500 | inhibition [2]: 27%
16 | C[C@H](NC(=O)[C@@H](Cc1ccccc1)CN1CC[C@@](C)(c2cccc(O)c2)[C@@H](C)C1)C(=O)O | 67 | 22 | 
17 | C[C@H]1CN(CCC(=O)N[C@@H](Cc2ccccc2)C(=O)O)CC[C@@]1(C)c1cccc(O)c1 |  | 990 | inhibition [2]: 39%
18 | C[C@H]1CN(CCC(=O)N(CC2CC2)[C@@H](Cc2ccccc2)C(=O)O)CC[C@@]1(C)c1cccc(O)c1 | 2200 | 100 | 
19 | C[C@H]1CN(C[C@H](Cc2ccccc2)C(=O)N[C@@H](CC2CCCCC2)C(=O)O)CC[C@@]1(C)c1cccc(O)c1 | 720 | 15 | 
20 | C[C@H]1CN(CCC(=O)N[C@@H](Cc2ccc(-c3ccccc3)cc2)C(=O)O)CC[C@@]1(C)c1cccc(O)c1 | 1100 | 160 | 
21 | C[C@H]1CN(CCC(=O)N(CCc2ccccc2)[C@@H](Cc2ccccc2)C(=O)O)CC[C@@]1(C)c1cccc(O)c1 | 1200 |  | 
22 | C[C@H]1CN(CCC(=O)N(Cc2cccc(Cl)c2)[C@@H](Cc2ccccc2)C(=O)O)CC[C@@]1(C)c1cccc(O)c1 | 460 | 24 | 
23 | C[C@H]1CN(C[C@H](Cc2ccccc2)C(=O)N[C@@H](Cc2ccc(-c3ccccc3)cc2)C(=O)O)CC[C@@]1(C)c1cccc(O)c1 | 160 | 8.3 | 
24 | C[C@H]1CN(C[C@H](Cc2ccccc2)C(=O)N[C@@H](CCc2ccccc2)C(=O)O)CC[C@@]1(C)c1cccc(O)c1 | 510 | 10 | 
25 | C[C@H]1CN(C[C@H](Cc2ccccc2)C(=O)N[C@@H](CCC(=O)O)C(=O)O)CC[C@@]1(C)c1cccc(O)c1 |  | 360 | inhibition [2]: 26%
26 | C[C@@H](NC(=O)[C@@H](Cc1ccccc1)CN1CC[C@@](C)(c2cccc(O)c2)[C@@H](C)C1)C(=O)O | 910 | 74 | 
27 | C[C@H]1CN(CCC(=O)N(C)[C@@H](Cc2ccccc2)C(=O)O)CC[C@@]1(C)c1cccc(O)c1 |  | 620 | inhibition [2]: 35%
